Measurements reported in ChEMBL document CHEMBL3877276, “Design, synthesis, and biological evaluation of cyclic-indole derivatives as anti-tumor agents via the inhibition of tubulin polymerization” (Eur J Med Chem, 2017).
One block for each compound: values may come before it. Active and inactive are the calls of the source. No cut-off for these calls is given here.

Legend:
[1] = Antiproliferative activity against human A549 cells measured after 48 hrs by MTT assay; format: functional, cell-based; settings: A549, 48 h
[2] = Antiproliferative activity against human HeLa cells measured after 48 hrs by MTT assay; format: functional, cell-based
[3] = Antiproliferative activity against human PC3 cells measured after 48 hrs by MTT assay; format: functional, cell-based; settings: PC-3, 48 h
[4] = Antiproliferative activity against human Bel7402 cells measured after 48 hrs by MTT assay; format: functional, cell-based; settings: Bel-7402, 48 h
[5] = Antiproliferative activity against human LoVo cells measured after 48 hrs by MTT assay; format: functional, cell-based
[6] = Antiproliferative activity against human A2780 cells measured after 48 hrs by MTT assay; format: functional, cell-based; settings: A2780, 48 h
[7] = Antiproliferative activity against human MCF7 cells measured after 48 hrs by MTT assay; format: functional, cell-based; settings: MCF7, 48 h
[8] = Inhibition of porcine brain tubulin polymerization measured every 60 secs for 90 mins by fluorescence assay; parameters: species or system Sus scrofa
In short: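 Porcine brain tubulin in a fluorescence kit. Reaction mix: 80.0 mM PIPES sesquisodium (pH 6.9), 2.0 mM MgCl2, 0.5 mM EGTA, 1 mM GTP, 10.2% glycerol. Compound added and mix pre-warmed 1 min at 37 °C, then tubulin added to start. Fluorescence (ex 340, em 410 nm) read every 60 s for 90 min. IC50 from area under curve, three independent experiments.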

[9] = Antiproliferative activity against HUVEC in presence of fetal calf serum and absence of growth factor measured after 48 hrs by MTT assay; format: cell-based; settings: Homo sapiens
In short: (§1)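 Cells in log phase plated at 5×10^3 cells/well, grown 24 h at 37 °C, 5% CO2, then exposed to a range of compound concentrations for 48 h. MTT (5 mg/mL stock) added, formazan dissolved in DMSO, absorbance read at 570 nm. IC50 from nonlinear regression, at least three independent experiments. Quiescent HUVECs kept in endothelial medium with 0.5% fetal calf serum, no growth factor.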

[10] = Antiproliferative activity against human MCF10A cells measured after 48 hrs by MTT assay; format: cell-based; settings: MCF-10A; in short: as §1
[11] = Antiproliferative activity against human BJ cells measured after 48 hrs by MTT assay; format: cell-based; in short: as §1
[12] = Antiproliferative activity against HLF measured after 48 hrs by MTT assay; settings: Homo sapiens; in short: as §1
[13] = Selectivity ratio of IC50 for HUVEC in presence of fetal calf serum and absence of growth factor to IC50 for human A549 cells; format: cell-based; settings: HUVEC versus A549 cells, read-out: Ratio IC50
In short: (§2)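 Ratio = IC50 in the normal line (HUVEC quiescent in 0.5% fetal calf serum without growth factor, MCF-10A, BJ or HLF) divided by IC50 in A549.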

[14] = Selectivity ratio of IC50 for human MCF10A cells to IC50 for human A549 cells; format: ADME, cell-based; settings: MCF10A cells versus A549 cells, read-out: Ratio IC50; in short: as §2
[15] = Selectivity ratio of IC50 for human BJ cells to IC50 for human A549 cells; format: ADME, cell-based; settings: BJ cells versus A549 cells, read-out: Ratio IC50; in short: as §2
[16] = Selectivity ratio of IC50 for HLF to IC50 for human A549 cells; format: ADME, cell-based; settings: HLF versus A549 cells, read-out: Ratio IC50; in short: as §2
A549 [17] = assay: Cytotoxicity against human A549 cells assessed as change in cell morphology at 20 to 200 nM measured after 48 hrs by phase contrast microscopy; format: functional, cell-based
In short: (§3)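 A549 cells and quiescent HUVECs (0.5% fetal calf serum, no growth factor) treated at 20 and 200 nM for 48 h. Morphology (rounding, shrinkage, blebbing, detachment) inspected by microscopy.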

[18] = Cytotoxicity against HUVEC assessed as change in cell morphology at 20 nM in presence of fetal calf serum and absence of growth factor measured after 48 hrs by phase contrast microscopy; format: toxicity, cell-based; settings: human, 0.02 µM; in short: as §3
A549 [19] = assay: Disruption of cellular microtubule network in human A549 cells measured after 12 hrs by Hochest 33342 staining based laser confocal microscopy; format: cell-based
A549 [20] = assay: Disruption of cellular microtubule network in human A549 cells assessed as blockade of cell mitosis measured after 12 hrs by Hochest 33342 staining based laser confocal microscopy
[21] = Cytotoxicity against HUVEC assessed as change in cell morphology at 200 nM in presence of fetal calf serum and absence of growth factor measured after 48 hrs by phase contrast microscopy; format: toxicity, cell-based; settings: human, 0.2 µM; in short: as §3
[22] = Cell cycle arrest in human A549 cells assessed as reduction in G1 phase at 10 to 50 nM measured after 24 to 48 hrs by propidium iodide staining based flow cytometry; format: functional
In short: (§4)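 A549 seeded at 3×10^5 cells/well and treated 24 or 48 h. Trypsinized, fixed in 70% ethanol at 4 °C overnight, RNase A 37 °C 30 min, then PI 4 °C 30 min. DNA content of 10,000 events read by flow cytometry at 488 nm. Three repeats.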

[23] = Cell cycle arrest in human A549 cells assessed as accumulation at G2/M phase at 10 nM measured after 24 hrs by propidium iodide staining based flow cytometry relative to control; format: functional; in short: as §4
[24] = Cell cycle arrest in human A549 cells assessed as accumulation at G2/M phase at 25 nM measured after 24 hrs by propidium iodide staining based flow cytometry relative to control; format: functional; in short: as §4
[25] = Cell cycle arrest in human A549 cells assessed as accumulation at G2/M phase at 50 nM measured after 24 hrs by propidium iodide staining based flow cytometry relative to control; format: functional; in short: as §4
A549 [26] = assay: Induction of apoptosis in human A549 cells by Annexin-V-FITC/propidium iodide staining based flow cytometry; format: functional, cell-based
In short: (§5)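 A549 seeded at 3×10^5 cells/well and treated at 10, 20 or 50 nM for 24 or 48 h, then harvested. Annexin V-FITC in HEPES 10 mM/NaCl 140 mM/CaCl2 2.5 mM (pH 7.4) 15 min at room temperature, then PI 10 min. About 10,000 events by flow cytometry, quadrants scored as early or late apoptotic. Three repeats.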

A549 [27] = assay: Induction of apoptosis in human A549 cells assessed as late and early apoptotic cells at 10 nM measured after 24 hrs by Annexin-V-FITC/propidium iodide staining based flow cytometry (reference value: 0.63 %); format: functional; in short: as §5
A549 [28] = assay: Induction of apoptosis in human A549 cells assessed as late and early apoptotic cells at 20 nM measured after 24 hrs by Annexin-V-FITC/propidium iodide staining based flow cytometry (reference value: 0.63 %); format: functional; in short: as §5
A549 [29] = assay: Induction of apoptosis in human A549 cells assessed as late and early apoptotic cells at 50 nM measured after 24 hrs by Annexin-V-FITC/propidium iodide staining based flow cytometry (reference value: 0.63 %); format: functional; in short: as §5
A549 [30] = assay: Induction of apoptosis in human A549 cells assessed as late and early apoptotic cells at 10 nM measured after 48 hrs by Annexin-V-FITC/propidium iodide staining based flow cytometry (reference value: 0.63 %); format: functional; in short: as §5
A549 [31] = assay: Induction of apoptosis in human A549 cells assessed as late and early apoptotic cells at 20 nM measured after 48 hrs by Annexin-V-FITC/propidium iodide staining based flow cytometry (reference value: 0.63 %); format: functional; in short: as §5
A549 [32] = assay: Induction of apoptosis in human A549 cells assessed as late and early apoptotic cells at 50 nM measured after 48 hrs by Annexin-V-FITC/propidium iodide staining based flow cytometry (reference value: 0.63 %); format: functional; in short: as §5

SMILES: COC(=O)C(=O)c1cn(C)c2ccc3c(c12)CCCC=C3c1cc(OC)c(OC)c(OC)c1
IC50 [1]: > 10 µM
IC50 [2]: > 10 µM
IC50 [3]: > 10 µM
IC50 [4]: > 10 µM
IC50 [5]: > 10 µM
IC50 [6]: > 10 µM
IC50 [7]: > 10 µM

IC50 [8]: 1.04 µM
SMILES: COc1cc(C2=CCCCc3c2ccc2c3CCN2C)cc(OC)c1OC
IC50 [1]: 0.056 µM
IC50 [2]: 0.045 µM
IC50 [3]: 0.077 µM
IC50 [4]: 0.061 µM
IC50 [5]: 0.079 µM
IC50 [6]: 0.069 µM
IC50 [7]: 0.058 µM

SMILES: COc1cc(C2=CCCCc3c2ccc2c3CCN2)cc(OC)c1OC
IC50 [1]: 0.312 µM
IC50 [2]: 0.701 µM
IC50 [3]: 0.741 µM
IC50 [4]: 0.797 µM
IC50 [5]: 1.12 µM
IC50 [6]: 0.597 µM
IC50 [7]: 0.812 µM

SMILES: COc1cc(C2=CCCCc3c2ccc2[nH]cc(C=O)c32)cc(OC)c1OC
IC50 [1]: 0.47 µM
IC50 [2]: 0.86 µM
IC50 [3]: 0.95 µM
IC50 [4]: 1.26 µM
IC50 [5]: 1.13 µM
IC50 [6]: 1.02 µM
IC50 [7]: 2.06 µM

SMILES: COc1ccc(/C=C\c2cc(OC)c(OC)c(OC)c2)cc1O [COMBRETASTATIN A4]
IC50 [1]: 0.01 µM
IC50 [2]: 0.012 µM
IC50 [3]: 0.026 µM
IC50 [4]: 0.013 µM
IC50 [5]: 0.017 µM
IC50 [7]: 0.029 µM
IC50 [8]: 1.12 µM

SMILES: CCCn1ccc2c3c(ccc21)C(c1cc(OC)c(OC)c(OC)c1)=CCCC3
IC50 [1]: 0.52 µM
IC50 [2]: 0.6 µM
IC50 [3]: 0.69 µM
IC50 [4]: 0.48 µM
IC50 [5]: 0.69 µM
IC50 [6]: 0.24 µM
IC50 [7]: 0.78 µM

IC50 [8]: 0.15 µM
SMILES: COc1cc(C2CCCCc3c2ccc2c3ccn2C)cc(OC)c1OC (stereo not given)
IC50 [1]: 0.022 µM
IC50 [2]: 0.056 µM
IC50 [3]: 0.047 µM
IC50 [4]: 0.039 µM
IC50 [5]: 0.049 µM
IC50 [6]: 0.037 µM
IC50 [7]: 0.051 µM
IC50 [9]: 0.213 µM
IC50 [10]: 0.672 µM
IC50 [11]: 1.21 µM
IC50 [12]: 1.67 µM
selectivity ratio [13]: 9.68
selectivity ratio [14]: 30.5
selectivity ratio [15]: 55
selectivity ratio [16]: 76.1
Activity (A549 [17]): Active
Activity [18]: Non-Toxic
Activity (A549 [19]): Active
Activity (A549 [20]): Active
Activity [21]: Toxic
Activity [22]: Active
Activity [23]: 41%
Activity [24]: 55.1%
Activity [25]: 72.1%
Activity (A549 [26]): Dose-dependent effect
Activity (A549 [27]): 22.8%
Activity (A549 [28]): 39.6%
Activity (A549 [29]): 59.8%
Activity (A549 [30]): 41.4%
Activity (A549 [31]): 58.4%
Activity (A549 [32]): 60.2%

SMILES: COc1cc(C2=CCCCc3c2ccc2[nH]ccc32)cc(OC)c1OC
IC50 [1]: 0.451 µM
IC50 [2]: 0.79 µM
IC50 [3]: 0.98 µM
IC50 [4]: 0.62 µM
IC50 [5]: 0.52 µM
IC50 [6]: 1.01 µM
IC50 [7]: 1.56 µM

SMILES: CCn1ccc2c3c(ccc21)C(c1cc(OC)c(OC)c(OC)c1)=CCCC3
IC50 [1]: 0.056 µM
IC50 [2]: 0.061 µM
IC50 [3]: 0.085 µM
IC50 [4]: 0.066 µM
IC50 [5]: 0.039 µM
IC50 [6]: 0.032 µM
IC50 [7]: 0.079 µM

IC50 [8]: 0.47 µM
SMILES: COc1cc(C2=CCCCc3c2ccc2c3c(C=O)cn2C)cc(OC)c1OC
IC50 [1]: 0.029 µM
IC50 [2]: 0.041 µM
IC50 [3]: 0.031 µM
IC50 [4]: 0.049 µM
IC50 [5]: 0.052 µM
IC50 [6]: 0.033 µM
IC50 [7]: 0.059 µM

IC50 [8]: 0.58 µM
SMILES: COc1cc(C2=CCCCc3c2ccc2c3ccn2C)cc(OC)c1OC
IC50 [1]: 0.049 µM
IC50 [2]: 0.056 µM
IC50 [3]: 0.093 µM
IC50 [4]: 0.078 µM
IC50 [5]: 0.047 µM
IC50 [6]: 0.044 µM
IC50 [7]: 0.069 µM

IC50 [8]: 0.41 µM
SMILES: COc1cc(C2=CCCCc3c2ccc2c3c(CO)cn2C)cc(OC)c1OC
IC50 [1]: 0.043 µM
IC50 [2]: 0.033 µM
IC50 [3]: 0.049 µM
IC50 [4]: 0.046 µM
IC50 [5]: 0.032 µM
IC50 [6]: 0.031 µM
IC50 [7]: 0.063 µM

SMILES: COc1cc(C2=CCc3c2ccc2c3ccn2C)cc(OC)c1OC
IC50 [1]: 0.149 µM
IC50 [2]: 0.326 µM
IC50 [3]: 0.412 µM
IC50 [4]: 0.561 µM
IC50 [5]: 0.297 µM
IC50 [6]: 0.186 µM
IC50 [7]: 0.449 µM
